Consider 22 compounds from ChEMBL document CHEMBL1128498, “Synthesis and antitumor activity of various 6-demethylmitomycins and 6-demethyl-6-halomitomycins” (1995).

The species entered for assay [1] is Mus musculus. Description: 50% inhibition of solid tumor growth (Sarcoma 180 cells) in mice. It counts as functional. A digest of the protocol:
(§1)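 Sarcoma 180 cells inoculated sc into the axillary region of ddY mice on day 0; compound given iv on day 1. Tumor volume compared treated versus control (T/C). ED50 is the dose giving 50% inhibition of tumor growth, from the dose-response curve. Optimal dose also recorded.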

The species named for assay [2] is Mus musculus. Description: T/C value was measured as tumor volume in the treated versus control mice. The format is functional. An outline of the steps:
as §1

Assay [3] can be described thus: Optimal dose was measured against sarcoma 180 cell in mice. The format is functional, Mus musculus. A digest of the protocol: as §1
In the next assay the test system is HeLa. Description: Inhibition of HeLa S3 cell growth relative to mitomycin C action (ratio of IC50 values). It counts as functional, Homo sapiens. An outline of the steps:
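HeLa S3 cells plated on day 0 and exposed to drug for 1 h on day 1. IC50 is the concentration giving 50% growth inhibition, taken from the concentration-response curve. Reported as IC50 of test compound divided by IC50 of mitomycin C.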

A value given as a limit tells only on which side of the number the result lay.

The term ED50 denotes the midpoint of the dose-response relation. A lower ED50 goes with greater potency. On to `COC1=CC(=O)C2=C(C1=O)[C@@H](COC(N)=O)[C@@]1(OC)[C@@H]3[C@H](CN21)N3C` (stereo not given in full), for which the 50% effect level in the assay listed under Mus musculus [1] (ED50) was put at a dose of 7.1 mg/kg. Also, the T/C in the assay listed under Mus musculus [2] came to 0.36. The OD in assay [3] came out at 10 mg/kg. Also, the IC50 ratio with HeLa came to 0.29.
In the same order, the values of `COC1=CC(=O)C2=C(C1=O)[C@H](COC(N)=O)[C@@]1(O)[C@@H]3[C@H](CN21)N3C` (stereo not given in full) are 11 mg/kg, 0.31, 20 mg/kg and 16.
Consider `COC1=C(Br)C(=O)C2=C(C1=O)[C@@H](COC(N)=O)[C@@]1(OC)[C@H]3N[C@H]3CN21`, for which the ED50 in the assay listed under Mus musculus [1] came to 8.4 mg/kg. In the assay listed under Mus musculus [2], this compound had a T/C of 0.47. This compound also came in with an OD in assay [3] of 14 mg/kg. The IC50 ratio in the assay on HeLa was 1.9.
Compound `CN1[C@H]2[C@@H]1CN1C3=C(C(=O)C(N)=C(Br)C3=O)[C@H](COC(N)=O)[C@@]21O` (stereo not given in full) registered a T/C in the assay filed under Mus musculus [2] of 0.55. This compound yielded an OD in assay [3] of 30 mg/kg. Further, the IC50 ratio in the assay on HeLa is recorded as greater than 35.
In the assay filed under Mus musculus [2], `CC1=C(N)C(=O)C2=C(C1=O)N1C[C@H]3[C@H](N3C)[C@]1(O)[C@H]2COC(N)=O` (stereo not given in full) showed a T/C of 0.59. The compound further yielded an OD in assay [3] of 100 mg/kg. Moreover, the IC50 ratio in the assay with HeLa is recorded as greater than 20.
`CN1[C@H]2[C@@H]1CN1C3=C(C(=O)C(N)=CC3=O)[C@H](COC(N)=O)[C@@]21O` (stereo not given in full) came in with an ED50 in the assay listed under Mus musculus [1] of 33 mg/kg. Further, the T/C in the assay listed under Mus musculus [2] turned out to be 0.26. Moreover, the OD in assay [3] was found to be 100 mg/kg. The IC50 ratio in the assay with HeLa was greater than 71.
In the same order, the values of `CO[C@@]12[C@H](COC(N)=O)C3=C(C(=O)C=C(N)C3=O)N1C[C@@H]1N[C@@H]12` are 2.6 mg/kg, 0.25, 5 mg/kg and 3.2.
In the assay listed under Mus musculus [1], `COC1=CC(=O)C2=C(C1=O)[C@@H](COC(N)=O)[C@@]1(OC)[C@H]3N[C@H]3CN21` yielded a median effective dose (ED50) of 1.6 mg/kg. In the assay filed under Mus musculus [2], this compound showed a T/C of 0.45. For the same compound, the OD in assay [3] was found to be 2 mg/kg. For the same compound, the IC50 ratio in the assay with HeLa amounted to 0.3.
For `CN1[C@H]2[C@@H]1CN1C3=C(C(=O)C(N)=C(Cl)C3=O)[C@H](COC(N)=O)[C@@]21O` (stereo not given in full), the ED50 in the assay filed under Mus musculus [1] is 17 mg/kg. Further, in the assay listed under Mus musculus [2], the T/C came out at 0.43. In addition, the OD in assay [3] was 20 mg/kg. In addition, the IC50 ratio in the assay with HeLa is on record as greater than 20.
With `COC1=C(Br)C(=O)C2=C(C1=O)[C@@H](COC(N)=O)[C@@]1(OC)[C@@H]3[C@H](CN21)N3C` (stereo not given in full), in the assay filed under Mus musculus [2], the T/C came to 0.97. The same compound registered an OD in assay [3] of 14 mg/kg. Also, in the assay with HeLa, the IC50 ratio is greater than 4.8.
Consider `CO[C@@]12[C@H](COC(N)=O)C3=C(C(=O)C(Cl)=C(N)C3=O)N1C[C@@H]1N[C@@H]12`, for which the 50% effect level in the assay filed under Mus musculus [1] (ED50) was put at a dose of 1.4 mg/kg. In the assay listed under Mus musculus [2], the T/C was determined as 0.14. In assay [3], this compound yielded an OD of 2.7 mg/kg. Further, in the assay with HeLa, the IC50 ratio is recorded as 0.37.
In the same order, the values of `COC1=C(Br)C(=O)C2=C(C1=O)[C@H](COC(N)=O)[C@@]1(O)[C@@H]3[C@H](CN21)N3C` (stereo not given in full) are 22 mg/kg, 0.44, 30 mg/kg and greater than 3.7.
In the assay filed under Mus musculus [1], `CO[C@@]12[C@H](COC(N)=O)C3=C(C(=O)C(Cl)=C(N)C3=O)N1C[C@H]1[C@@H]2N1C` (stereo not given in full) gave an ED50 of 2.3 mg/kg. For the same compound, the T/C in the assay listed under Mus musculus [2] worked out at 0.11. In addition, in assay [3], the OD is 4 mg/kg. Further, in the assay on HeLa, the IC50 ratio came to 0.76.
The compound `CO[C@@]12[C@H](COC(N)=O)C3=C(C(=O)C(Br)=C(N)C3=O)N1C[C@H]1[C@@H]2N1C` (stereo not given in full) had a T/C in the assay listed under Mus musculus [2] of 0.63. Also, the OD in assay [3] is 4 mg/kg. Further, in the assay on HeLa, the IC50 ratio turned out to be 1.9.
In the assay listed under Mus musculus [1], `CO[C@@]12[C@H](COC(N)=O)C3=C(C(=O)C=C(N)C3=O)N1C[C@H]1[C@@H]2N1C` (stereo not given in full) showed an ED50 of 8.4 mg/kg. Also, the T/C in the assay listed under Mus musculus [2] worked out at 0.08. The compound also returned an OD in assay [3] of 20 mg/kg. In addition, in the assay on HeLa, the IC50 ratio is 16.
`COC1=C(Cl)C(=O)C2=C(C1=O)[C@H](COC(N)=O)[C@@]1(O)[C@@H]3[C@H](CN21)N3C` (stereo not given in full) returned a T/C in the assay listed under Mus musculus [2] of 0.62. The OD in assay [3] amounted to 20 mg/kg. For the same compound, the IC50 ratio with HeLa was found to be 11.
On to `COC1=C(Cl)C(=O)C2=C(C1=O)[C@@H](COC(N)=O)[C@@]1(OC)[C@H]3N[C@H]3CN21`, for which, in the assay with HeLa, the IC50 ratio is reported as 2.5.
Take `COC1=C(C)C(=O)C2=C(C1=O)[C@@H](COC(N)=O)[C@@]1(OC)[C@H]3N[C@H]3CN21` [MITOMYCIN A]: the ED50 in the assay listed under Mus musculus [1] amounted to 1.3 mg/kg. For the same compound, in the assay filed under Mus musculus [2], the T/C turned out to be 0.2. Besides, in assay [3], the OD is 1.8 mg/kg. The IC50 ratio in the assay on HeLa stood at 0.0035.
On the same counts, the results for `COC1=C(C)C(=O)C2=C(C1=O)[C@H](COC(N)=O)[C@@]1(O)[C@@H]3[C@H](CN21)N3C` (stereo not given in full) [MITOMYCIN B] are 2.8 mg/kg, 0.37, 4 mg/kg and 0.29.
In the assay listed under Mus musculus [1], `CO[C@@]12[C@H](COC(N)=O)C3=C(C(=O)C(C)=C(N)C3=O)N1C[C@@H]1N[C@@H]12` [MITOMYCIN] yielded an ED50 of 1.6 mg/kg. The compound also came in with a T/C in the assay listed under Mus musculus [2] of 0.27. In assay [3], this compound showed an OD of 3.1 mg/kg. Also, in the assay with HeLa, the IC50 ratio turned out to be 0.49.
On the same counts, the results for `COC1=C(C)C(=O)C2=C(C1=O)[C@@H](COC(N)=O)[C@@]1(OC)[C@@H]3[C@H](CN21)N3C` (stereo not given in full) [N-METHYL-MITOMYCIN A] are 6.5 mg/kg, 0.32, 8 mg/kg and less than 0.031.
The compound `CO[C@@]12[C@H](COC(N)=O)C3=C(C(=O)C(C)=C(N)C3=O)N1C[C@H]1[C@@H]2N1C` (stereo not given in full) [PORFIROMYCIN] had an ED50 in the assay filed under Mus musculus [1] of 16 mg/kg. The T/C in the assay filed under Mus musculus [2] is 0.23. In addition, the OD in assay [3] came out at 40 mg/kg. In addition, in the assay with HeLa, the IC50 ratio was determined as 9.5.
